Reference: ChEMBL document CHEMBL5357066, “Development of Novel Membrane Disrupting Lipoguanidine Compounds Sensitizing Gram-Negative Bacteria to Antibiotics” (ACS Med Chem Lett, 2024)
Activity calls are given as the source filed them. The calls are words filed in the database; no cut-off is given here.

How the values were obtained:
Pseudomonas aeruginosa [1] = experiment: Synergistic antibacterial activity against Pseudomonas aeruginosa PAO1 assessed as novobiocin MIC at <=0.25 times MIC incubated for overnight by microbroth dilution checkerboard assay; assay type: functional
Outline: (§1)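 Checkerboard microdilution in Tryptic Soy Broth, run like the MIC assay. Overnight TSB cultures were back-diluted to OD 0.01 and added 1:1 to the combined two-fold series of both agents, then incubated overnight at 37 °C. Growth/no-growth was called at <0.1 OD600. MICs alone were read on the same plates. FIC index came from the most synergistic well; three independent repeats, mean ± SD.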

Escherichia coli [2] = experiment: Potentiation of doxycycline induced antibacterial activity against Escherichia coli NCTC 12923; assay type: functional, organism-based
Pseudomonas aeruginosa [3] = experiment: Synergistic antibacterial activity against Pseudomonas aeruginosa PAO1 assessed as bacterial growth inhibition incubated for overnight in presence of […] by microbroth dilution method relative to control; assay type: functional
Outline: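 Fixed-concentration combination MIC in TSB. The first agent was set in a two-fold dilution series (100 µL/well), then 50 µL/well of the second agent at a fixed concentration was added; PMBN was fixed at 30 µg/mL. Bacteria at OD 0.02 (50 µL) went into 150 µL of compounds, overnight at 37 °C. MIC was the lowest concentration without visible growth (<0.1 OD600).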

Klebsiella pneumoniae [4] = experiment: Synergistic antibacterial activity against […] Klebsiella pneumoniae NCTC 13368 assessed as novobiocin MIC at <=0.25 times MIC incubated for overnight by microbroth dilution checkerboard assay; assay type: functional
Outline: (§2)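 Checkerboard run under the MIC conditions (TSB, overnight, 37 °C). Antibiotic and lipoguanidine 2-fold series were combined on one plate before bacteria were added. Growth/no-growth was scored as for the MIC (<0.1 OD600). Single-agent MICs were measured on the same plates. Three independent repeats were done.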

Escherichia coli [5] = experiment: Synergistic antibacterial activity against Escherichia coli NCTC 12923 assessed as bacterial growth inhibition incubated for overnight in presence of PBMN by microbroth dilution method relative to control; assay type: functional
Outline: (§3)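 Adapted broth microdilution in TSB. The test compound was in a 2-fold dilution series, with PMBN added at a fixed 30 µg/mL. Bacteria at OD 0.02 were added, and plates were incubated overnight at 37 °C. Growth/no growth was read as for the MIC (<0.1 OD600).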

Escherichia coli [6] = experiment: Synergistic antibacterial activity against Escherichia coli NCTC 12923 assessed as novobiocin MIC at <=0.25 times MIC incubated for overnight by microbroth dilution checkerboard assay; assay type: functional
Outline: (§4)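 Checkerboard microdilution under MIC conditions (TSB, overnight, 37 °C). Two-fold series of each agent were combined on one plate before bacteria were added, and single-agent MICs were measured on the same plate. FIC = sum of combination MIC/alone MIC for each agent, taken from the most synergistic well. Three independent repeats, mean ± SD. ≤0.5 was taken as strong synergy and 0.5–<1 as weak.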

Acinetobacter baumannii [7] = experiment: Synergistic antibacterial activity against Acinetobacter baumannii AYE assessed as fold change in novobiocin MIC at <=0.25 times MIC incubated for overnight by microbroth dilution checkerboard assay relative to novobiocin alone; assay type: functional; outline: as §4
Acinetobacter baumannii [8] = experiment: Synergistic antibacterial activity against Acinetobacter baumannii ATCC 17978 assessed as novobiocin MIC at <=0.25 times MIC incubated for overnight by microbroth dilution checkerboard assay; assay type: functional; outline: as §4
Klebsiella pneumoniae [9] = experiment: Synergistic antibacterial activity against […] Klebsiella pneumoniae M6 assessed as novobiocin MIC at <=0.25 times MIC incubated for overnight by microbroth dilution checkerboard assay; assay type: functional; outline: as §2
Escherichia coli [10] = experiment: Synergistic antibacterial activity against Escherichia coli NCTC 12923 assessed as fold change in novobiocin MIC at <=0.25 times MIC incubated for overnight by microbroth dilution checkerboard assay relative to novobiocin alone; assay type: functional; outline: as §4
[11] = Hemolytic activity in human Red blood cells at 512 microg/ml measured after 1 hrs by absorbance based assay relative to control; assay type: toxicity, cell-based, Erythrocyte; details: red blood cells (erythrocytes), at 512 µg/mL, read-out: Activity
Outline: (§5)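 Titrations in PBS were incubated with freshly collected human red blood cells for 1 h at 37 °C. Controls were 0.1% Triton-X-100 (full lysis) and PBS alone (no lysis). After centrifugation, supernatant OD550 was read. % haemolysis = (AP−AB)/(AC−AB)×100. Data are means and standard error of three biological replicates.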

Klebsiella pneumoniae [12] = experiment: Synergistic antibacterial activity against Klebsiella pneumoniae M6 assessed as bacterial growth inhibition incubated for overnight in presence of PBMN by microbroth dilution method relative to control; assay type: functional; outline: as §3
Acinetobacter baumannii [13] = experiment: Synergistic antibacterial activity against Acinetobacter baumannii ATCC 17978 assessed as fold change in novobiocin MIC at <=0.25 times MIC incubated for overnight by microbroth dilution checkerboard assay relative to novobiocin alone; assay type: functional; outline: as §4
Klebsiella pneumoniae [14] = experiment: Synergistic antibacterial activity against Klebsiella pneumoniae NCTC 13368 assessed as bacterial growth inhibition incubated for overnight in presence of PBMN by microbroth dilution method relative to control; assay type: functional; outline: as §3
Acinetobacter baumannii [15] = experiment: Synergistic antibacterial activity against Acinetobacter baumannii AYE assessed as novobiocin MIC at <=0.25 times MIC incubated for overnight by microbroth dilution checkerboard assay; assay type: functional; outline: as §4
Klebsiella pneumoniae [16] = experiment: Synergistic antibacterial activity against Klebsiella pneumoniae M6 assessed as fold change in novobiocin MIC at <=0.25 times MIC incubated for overnight by microbroth dilution checkerboard assay relative to novobiocin alone; assay type: functional; outline: as §4
Cell membrane = experiment: Induction of outer membrane permeabilization in Acinetobacter baumannii AYE assessed as increase fluorescence intensity by measuring NPN uptake factor measured immediately for 2 hrs by fluorescence based analysis; assay type: subcellular
Outline: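 NPN outer-membrane uptake. Overnight TSB cultures (37 °C, 200 rpm) were subcultured 1:20 for 2 h to mid-log, washed, and resuspended in 5 mM HEPES with 5 mM glucose, pH 7.2. Cells were mixed with assay buffer containing 10 µM NPN, then with compound, polymyxin B (positive control) or buffer. Fluorescence (ex 350, em 420 nm) was monitored immediately for 2 h.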

Pseudomonas aeruginosa [17] = experiment: Synergistic antibacterial activity against Pseudomonas aeruginosa NCTC 13437 assessed as novobiocin MIC at <=0.25 times MIC incubated for overnight by microbroth dilution checkerboard assay; assay type: functional; outline: as §1
Pseudomonas aeruginosa [18] = experiment: Synergistic antibacterial activity against Pseudomonas aeruginosa NCTC 13437 assessed as fold change in novobiocin MIC at <=0.25 times MIC incubated for overnight by microbroth dilution checkerboard assay relative to novobiocin alone; assay type: functional; outline: as §4
Klebsiella pneumoniae [19] = experiment: Synergistic antibacterial activity against Klebsiella pneumoniae NCTC 13368 assessed as fold change in novobiocin MIC at <=0.25 times MIC incubated for overnight by microbroth dilution checkerboard assay relative to novobiocin alone; assay type: functional; outline: as §4
Pseudomonas aeruginosa [20] = experiment: Synergistic antibacterial activity against Pseudomonas aeruginosa NCTC 13437 assessed as bacterial growth inhibition incubated for overnight in presence of PBMN by microbroth dilution method relative to control; assay type: functional; outline: as §3
Pseudomonas aeruginosa [21] = experiment: Synergistic antibacterial activity against Pseudomonas aeruginosa PAO1 assessed as fold change in novobiocin MIC at <=0.25 times MIC incubated for overnight by microbroth dilution checkerboard assay relative to novobiocin alone; assay type: functional; outline: as §1
Acinetobacter baumannii [22] = experiment: Synergistic antibacterial activity against Acinetobacter baumannii AYE assessed as bacterial growth inhibition incubated for overnight in presence of PBMN by microbroth dilution method relative to control; assay type: functional; outline: as §3
Erythrocyte = experiment: Hemolytic activity in human Red blood cells at 512 microg/ml measured after 1 hrs by absorbance based assay; assay type: toxicity, cell-based; details: dose 512 µg/ml; outline: as §5

Compound | MIC (Pseudomonas aeruginosa [1]) [µg/mL] | inhibition (INH) (Pseudomonas aeruginosa [3]) [%] | MIC (Klebsiella pneumoniae [4]) [µg/mL] | inhibition (INH) (Escherichia coli [5]) [%] | MIC (Escherichia coli [6]) [µg/mL] | fold change (FC) (Acinetobacter baumannii [7]) | MIC (Acinetobacter baumannii [8]) [µg/mL] | MIC (Klebsiella pneumoniae [9]) [µg/mL] | fold change (FC) (Escherichia coli [10]) | inhibition (INH) (Klebsiella pneumoniae [12]) [%] | fold change (FC) (Acinetobacter baumannii [13]) | inhibition (INH) (Klebsiella pneumoniae [14]) [%] | MIC (Acinetobacter baumannii [15]) [µg/mL] | fold change (FC) (Klebsiella pneumoniae [16]) | MIC (Pseudomonas aeruginosa [17]) [µg/mL] | fold change (FC) (Pseudomonas aeruginosa [18]) | fold change (FC) (Klebsiella pneumoniae [19]) | inhibition (INH) (Pseudomonas aeruginosa [20]) [%] | fold change (FC) (Pseudomonas aeruginosa [21]) | Activity (Erythrocyte) | further results
CCCCCCCCCCNC(=N)NCCCCN | 2 | <20 | 16 | <20 | 0.5 | >=4 | 0.25 | 4 | >=4 | <20 | >=4 | <20 | ≤ 0.125 | >=4 | 8 | >=4 | >=4 | <20 | >=4 | – | Activity (Escherichia coli [2]): Active; hemolysis at 1 h, 512 microg/ml [11]: 8.2%; Activity (Cell membrane): > 1; inhibition (INH) (Acinetobacter baumannii [22]): <20%
CCCCCCCCCCCCNC(=N)NCCCCN | – | <20 | – | <20 | – | – | – | – | – | <20 | – | <20 | – | – | – | – | – | <20 | – | Toxic | inhibition (INH) (Acinetobacter baumannii [22]): <20%
CCCCCCCC/C=C\CCCCCCCCNC(=N)NCCCCN | > 128 | <20 | > 128 | <20 | > 128 | >=4 | ≤ 0.125 | 16 | 0 | <20 | >=4 | <20 | ≤ 0.125 | >=4 | > 128 | 0 | 0 | <20 | 0 | Toxic | inhibition (INH) (Acinetobacter baumannii [22]): <20%
CCCCCCCC/C=C\CCCCCCCCNC(=N)NCCCCNC(=N)N | > 128 | <20 | > 128 | <20 | 4 | 0 | ≤ 0.125 | 1 | >=4 | <20 | >=4 | <20 | ≤ 0.125 | >=4 | > 128 | 0 | 0 | <20 | 0 | Toxic | inhibition (INH) (Acinetobacter baumannii [22]): <20%
CC/C=C\C/C=C\C/C=C\CCCCCCCCNC(=N)NCCCCN | > 128 | – | > 128 | – | 32 | >=4 | ≤ 0.125 | 8 | 0 | – | >=4 | – | ≤ 0.125 | >=4 | > 128 | 0 | 0 | – | 0 | Toxic | –
CCCCC/C=C\C/C=C\CCCCCCCCNC(=N)NCCCCN | > 128 | – | > 128 | – | > 128 | >=4 | 1 | 64 | 0 | – | 0 | – | 1 | 0 | > 128 | 0 | 0 | – | 0 | Toxic | hemolysis at 1 h, 512 microg/ml [11]: 100%
